Experimental data as given in ChEMBL document CHEMBL4354843, “Structure-Based Design of a Potent and Selective Covalent Inhibitor for SRC Kinase That Targets a P-Loop Cysteine” (J Med Chem, 2020).

Tests used:
[1] = target: Ribosomal protein S6 kinase alpha-5 (Homo sapiens) (UniProt O75582); experiment: Binding affinity to wild-type human partial length N- terminal RPS6KA5 kinase domain 1 expressed in bacterial expression system assessed as residual binding level at 1 uM by Kinomescan method relative to control
[2] = target: Mitogen-activated protein kinase kinase kinase 10 (Homo sapiens) (UniProt Q02779); experiment: Binding affinity to wild-type human partial length MLK2 (V52 to W380 residues) expressed in bacterial expression system assessed as residual binding level at 1 uM by Kinomescan method relative to control
[3] = tested on: Mast/stem cell growth factor receptor Kit (Homo sapiens), P10721 [D816V]; experiment: Binding affinity to human partial length KIT D816V mutant (I571 to D952 residues) expressed in bacterial expression system assessed as residual binding level at 1 uM by Kinomescan method relative to control
Method in brief: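 KinomeScan active site-directed competition binding panel (468 kinases), compound tested at 1 μM. Result expressed as remaining kinase signal versus DMSO control (percent of control).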

[4] = target: Glycogen synthase kinase-3 beta (Homo sapiens) (UniProt P49841); experiment: Binding affinity to wild-type human full length GSK3B (M1 to T433 residues) expressed in mammalian expression system assessed as residual binding level at 1 uM by Kinomescan method relative to control
Method in brief: (§1)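 KinomeScan, an active site-directed competition binding panel of 468 kinases. The test compound was at 1 μM. The readout is remaining kinase binding as a percentage of the DMSO control. Scores above 35% were treated as weak binding and not listed.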

[5] = target: Activated CDC42 kinase 1 (Homo sapiens) (UniProt Q07912); experiment: Binding affinity to wild-type human partial length TNK2 (S159 to D474 residues) expressed in bacterial expression system assessed as residual binding level at 1 uM by Kinomescan method relative to control
Method in brief: (§2)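 Active site-directed competition binding panel (KinomeScan, 468 kinases). Test compound at 1 μM. Read-out is kinase binding remaining versus DMSO control, expressed as percent of control. Scores above 35% are treated as weak binding.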

[6] = Half life in B6 mouse at 5 mg/kg, ip; type: ADME, organism-based; conditions: in vivo
Method in brief: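 PK in B6 mice. Single 5 mg/kg intraperitoneal dose in 5% DMSO/95% D5W. Half-life and AUC reported.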

[7] = target: Dual serine/threonine and tyrosine protein kinase (Homo sapiens) (UniProt Q6XUX3); experiment: Binding affinity to wild-type human full length RIPK5 (M1 to T929 residues) expressed in mammalian expression system assessed as residual binding level at 1 uM by Kinomescan method relative to control
Method in brief: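 Active-site-directed competition binding screen across a 468-kinase panel, run with the test compound at 1 μM. The read-out is the kinase signal remaining relative to a DMSO control, reported as a percentage. […]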

[8] = target: Casein kinase I isoform alpha (Homo sapiens) (UniProt P48729); experiment: Binding affinity to wild-type human partial length CSNK1A1 (M1 to L450 residues) expressed in mammalian expression system assessed as residual binding level at 1 uM by Kinomescan method relative to control
Method in brief: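 Active-site-directed competition binding panel of 468 kinases (KinomeScan), compound at 1 μM. The read-out is kinase remaining bound, given as a percentage of the DMSO control. […]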

[9] = target: Serine/threonine-protein kinase NIM1 (Homo sapiens) (UniProt Q8IY84); experiment: Binding affinity to wild-type human partial length NIM1 (Q44 to N355 residues) expressed in mammalian expression system assessed as residual binding level at 1 uM by Kinomescan method relative to control
[10] = target: Serine/threonine-protein kinase Nek7 (Homo sapiens) (UniProt Q8TDX7); experiment: Binding affinity to wild-type human full length NEK7 (M1 to S302 residues) expressed in bacterial expression system assessed as residual binding level at 1 uM by Kinomescan method relative to control
Method in brief: (§3)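 Active-site-directed competition binding panel (KinomeScan) covering 468 kinases. Test agent was screened at 1 μM. The read-out is the remaining kinase signal expressed relative to a DMSO control. Scores above 35%, taken as weak binding, were not reported.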

[11] = AUC in B6 mouse at 5 mg/kg, ip; type: ADME, organism-based; conditions: in vivo
[12] = target: MAP kinase-interacting serine/threonine-protein kinase 1 (Homo sapiens) (UniProt Q9BUB5); experiment: Binding affinity to wild-type human full length MKNK1 (M1 to L424 residues) expressed in mammalian expression system assessed as residual binding level at 1 uM by Kinomescan method relative to control; method in brief: as §3
[13] = target: LIM domain kinase 1 (Homo sapiens) (UniProt P53667); experiment: Binding affinity to wild-type human full length LIMK1 (M1 to D647 residues) expressed in bacterial expression system assessed as residual binding level at 1 uM by Kinomescan method relative to control
Method in brief: (§4)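 Active-site-directed KinomeScan competition binding panel covering 468 kinases, compound tested at 1 μM. Each readout is the kinase signal remaining with compound, expressed as a percentage of the DMSO control. […]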

[14] = target: Serine/threonine-protein kinase pim-1 (Homo sapiens) (UniProt P11309); experiment: Binding affinity to wild-type human partial length PIM1 (A15 to K313 residues) expressed in bacterial expression system assessed as residual binding level at 1 uM by Kinomescan method relative to control
[15] = target: Cyclin-dependent kinase 4/cyclin D1 (Homo sapiens) (UniProt P11802+P24385); experiment: Binding affinity to wild-type human full length CDK4/cyclinD1 (M1 to E303 residues) expressed in mammalian expression system assessed as residual binding level at 1 uM by Kinomescan method relative to control; method in brief: as §4
[16] = target: Tyrosine-protein kinase Fer (Homo sapiens) (UniProt P16591); experiment: Binding affinity to wild-type human partial length FER (S542 to T822 residues) expressed in bacterial expression system assessed as residual binding level at 1 uM by Kinomescan method relative to control
[17] = target: Peripheral plasma membrane protein CASK (Homo sapiens) (UniProt O14936); experiment: Binding affinity to wild-type human partial length CASK (M1 to H315 residues) expressed in mammalian expression system assessed as residual binding level at 1 uM by Kinomescan method relative to control
[18] = target: Ribosomal protein S6 kinase alpha-2 (Homo sapiens) (UniProt Q15349); experiment: Binding affinity to wild-type human partial length C-terminal RSK3 kinase domain 2 (V403 to K700 residues) expressed in bacterial expression system assessed as residual binding level at 1 uM by Kinomescan method relative to control
[19] = target: Serine/threonine-protein kinase WNK2 (Homo sapiens) (UniProt Q9Y3S1); experiment: Binding affinity to wild-type human partial length WNK2 (V47 to D482 residues) expressed in mammalian expression system assessed as residual binding level at 1 uM by Kinomescan method relative to control; method in brief: as §2
[20] = target: Tyrosine-protein kinase ABL2 (Homo sapiens) (UniProt P42684); experiment: Binding affinity to wild-type human ABL2 (A248 to G542 residues) expressed in bacterial expression system assessed as residual binding level at 1 uM by Kinomescan method relative to control; method in brief: as §1

C=CC(=O)Nc1ccccc1Nc1nc(Nc2ccc(N3CCN(C)CC3)cc2)ncc1C(=O)Nc1c(C)cccc1Cl
Activity [1]: 100%
Activity [2]: 100%
Activity [3]: 100%
Activity [4]: 98%
Activity [5]: 81%
half-life [6]: 1.29 h
Activity [7]: 100%
Activity [8]: 86%
Activity [9]: 100%
Activity [10]: 100%
AUC [11]: 212 ng·h/mL
Activity [12]: 92%
Activity [13]: 100%
Activity [14]: 100%
Activity [15]: 100%
Activity [16]: 100%
Activity [17]: 73%
Activity [18]: 100%
Activity [19]: 64%
Activity [20]: 0.35%
